Results as given in ChEMBL document CHEMBL3085653, “Synthesis and evaluation of hexahydropyrimidines and diamines as novel hepatitis C virus inhibitors” (Eur J Med Chem, 2013).
Structures can show the parent of a compound that is named as a salt. Activity calls are given as the source filed them. The rule behind the calls is not given here.

What was measured:
[1] = Cytotoxicity against human HuH7 cells; assay type: cell-based, Huh-7
[2] = Selectivity index, ratio of CC50 for human HuH7 cells to EC50 for cell culture derived HCV expressing NS5A-GFP fusion protein; set-up: species or system Huh-7
In short: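 Index is CC50 divided by EC50. Both values come from the same 10-point dose response in naïve Huh-7 cells infected with NS5A-GFP HCVcc (MOI 1), read at 72 h post-infection. EC50 taken from GFP-positive infection and CC50 from Hoechst nuclei counts, by confocal imaging. Duplicates with quadruplicate measurements.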

Hepatitis C virus [3] = assay: Antiviral activity against cell culture derived HCV expressing NS5A-GFP fusion protein infected in human HuH7 cells assessed as inhibition of viral life cycle after 72 hrs by Hoechst-33342 staining-based confocal microscopy; assay type: functional, organism-based, Hepacivirus hominis; conditions: Huh-7, 72 h
Hepatitis C virus [4] = assay: Antiviral activity against HCV assessed as prevention of infectious virions release into cell culture supernatant by viral supernatant transfer assay; assay type: functional, organism-based; conditions: Hepacivirus hominis
Hepatitis C virus [5] = assay: Antiviral activity against HCV pseudoparticle expressing envelope protein E1 and E2 assessed as inhibition of E1/E2-mediated viral entry into human Huh7 cells treated for 1 hr prior to viral inoculation followed by compound washout 12 hrs post viral inoculation measured after 72 hrs by GFP reporter gene-based confocal microscopic analysis; assay type: functional, organism-based, Hepacivirus hominis; conditions: Huh-7
[6] = Metabolic stability in liver microsomes (unknown origin) assessed as formation of N1,N3-dibenzylpropane-1,3-diamine by mass spectrum analysis; assay type: ADME, Microsome
Hepatitis C virus [7] = assay: Antiviral activity against HCV expressing GFP infected in human HuH7 cells assessed as inhibition of viral RNA replication after 72 hrs by Hoechst-33342 staining-based confocal microscopy; assay type: functional, organism-based, Hepacivirus hominis; conditions: Huh-7, 72 h
In short: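 Huh-7 replicon cells expressing GFP seeded at 2000 cells/well and incubated overnight, then given serially diluted compounds for 72 h. Cells fixed in 2% PFA and nuclei stained with Hoechst 33342 (10 μg/mL). Automated confocal imaging used: RNA replication read as GFP expression, cytotoxicity as nucleus counts. EC50 calculated by non-linear regression.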

[8] = Chemical stability in cell culture medium assessed as formation of N1,N3-dibenzylpropane-1,3-diamine at 37 degC after 2 days by LC/MS analysis; assay type: physicochemical; conditions: 48 h
In short: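 Compound incubated with cells in culture medium at 37 °C for two days. Supernatant then analysed by LC/MS for the parent compound and the ring-opened diamine.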

SMILES	CC50 [1] [µM]	Ratio CC50/EC50 [2]	EC50 (Hepatitis C virus [3]) [µM]	Activity (Hepatitis C virus [4])	EC50 (Hepatitis C virus [5]) [µM]	Stability [6]	EC50 (Hepatitis C virus [7]) [µM]	Stability [8]
CN(C)c1ccc(CN2CCCN(Cc3ccc(N(C)C)cc3)C2c2ccc(F)cc2)cc1	15	12	1.3	Active				
COc1ccc(CN2CCCN(Cc3ccc(OC)cc3)C2c2ccc(C#N)cc2)cc1	20	13	1.5	Active				
CN(C)c1ccc(C2N(Cc3ccccc3)CCN2Cc2ccccc2)cc1	> 50		> 50					
c1ccc(CN2CCCN(Cc3ccccc3)C2c2ccncc2)cc1	> 50	>12	4.3	Active	4	Unstable	> 50	Unstable
c1ccc(CNCCCCCNCc2ccccc2)cc1	29	48	0.61					
COc1ccc(CN2CCCN(Cc3ccc(OC)cc3)C2c2ccc(C#N)c(F)c2)cc1	29	15	1.9	Active				
COc1cccc(CN2CCCN(Cc3ccccc3F)C2c2ccncc2)c1 (stereo unspecified)	> 50	>11	4.7	Active				
CC(=O)N(CCCCN(Cc1ccccc1)C(C)=O)Cc1ccccc1	> 50		> 50					
NCCCCNCCCN [SPERMIDINE TRIHYDROCHLORIDE]	> 50		> 50					
CN(C)c1ccc(CNCCCNCc2ccc(N(C)C)cc2)cc1	17	19	0.88					
CC(C(=O)NCCCNC(=O)C(C)c1ccccc1)c1ccccc1 (stereo unspecified)	> 50		> 50					
Fc1ccccc1CN1CCCN(Cc2ccccc2Cl)C1c1cccc(C(F)(F)F)c1 (stereo unspecified)	> 50	>4.5	11	Active				
CN(C)c1ccc(CN2CCCN(Cc3ccc(N(C)C)cc3)C2c2ccncc2)cc1	14	17	0.83	Active				
O=C(NCCCNC(=O)c1ccccc1)c1ccccc1	> 50		> 50					
COc1cccc(CN2CCCN(Cc3ccccc3F)C2c2ccc(C(F)(F)F)cc2)c1 (stereo unspecified)	23	8.5	2.7	Active				
c1ccc(CNCCNCc2ccccc2)cc1	> 50		> 50					
COc1ccc(CNCCCNCc2ccc(OC)cc2)cc1	33	22	1.5					
c1ccc(CNCCOCCNCc2ccccc2)cc1	28	16	1.7					
c1ccc(CN2CCN(Cc3ccccc3)C2c2ccncc2)cc1	> 50		> 50					
NCCCNCCCCNCCCN [SPERMINE]	> 50		> 50					
COc1ccc(CN2CCCN(Cc3ccc(OC)cc3)C2c2ccc(N(C)C)cc2)cc1	28	22	1.3	Active				

SMILES	CC50 [1] [µM]	Ratio CC50/EC50 [2]	EC50 (Hepatitis C virus [3]) [µM]	Activity (Hepatitis C virus [4])	EC50 (Hepatitis C virus [5]) [µM]	Stability [6]	EC50 (Hepatitis C virus [7]) [µM]	Stability [8]
O=C1N(Cc2ccccc2)CCCN1Cc1ccccc1	> 50		> 50	Active				
COc1ccc(CNCC2CCCN(Cc3ccc(OC)cc3)C2)cc1 (stereo unspecified)	34.5	31	1.1					
Cc1ccc(C2N(Cc3ccccc3)CCCN2Cc2ccccc2)o1	> 50		> 50	Active				
c1ccc(CNCCCNCc2ccccc2)cc1	27	5.9	4.6					
c1ccc(NCCCCNc2ccccc2)cc1	> 50		> 50					
COc1ccc(CN2CCCN(Cc3ccc(OC)cc3)C2c2cccc(C(F)(F)F)c2)cc1	43	13	3.2	Active				
CN(C)c1ccc(CN2CCCN(Cc3ccc(N(C)C)cc3)C2c2ccc(C(F)(F)F)cc2)cc1	23	15	1.5	Active				
COc1ccc(CN2CCCN(Cc3ccc(OC)cc3)C2c2ccc(F)cc2)cc1	38	20	1.9	Active				
CN(C)c1ccc(C2N(Cc3ccccc3)CCCN2Cc2ccccc2)cc1	> 50	>2	25	Active				
c1ccc(CN2CCCN(Cc3ccccc3)C2)cc1	> 50		> 50	Active				
FC(F)(F)c1cccc(C2N(Cc3ccccc3)CCCN2Cc2ccccc2)c1	> 50	>7.7	6.5	Active				
COc1ccc(CN2CCCC(CNc3ccc(OC)cc3)C2)cc1 (stereo unspecified)	> 50	>4.7	11					
CC1N(Cc2ccccc2)CCCN1Cc1ccccc1	> 50	>14	3.7	Active				
COc1ccc(CNCCCCNCc2ccc(OC)cc2)cc1	32	84	0.38					
CC1N(Cc2ccccc2)CCN1Cc1ccccc1	> 50		> 50					
NCCCCN [PUTRESCINE DIHYDROCHLORIDE]	> 50		> 50					
CN(C)c1ccc(CNCCCCNCc2ccc(N(C)C)cc2)cc1	11	34	0.32					
COc1ccc(CN2CCCN(Cc3ccc(OC)cc3)C2c2ccncc2)cc1	23	15	1.5	Active				
CC(CNCCCNCC(C)c1ccccc1)c1ccccc1 (stereo unspecified)	18	15	1.2					
c1ccc(CCNCCCNCCc2ccccc2)cc1	12	11	1.1					
COc1ccc(CN2CCCN(Cc3ccc(OC)cc3)C2c2ccc(C(F)(F)F)cc2)cc1	34	21	1.6	Active				
